# MT stabilizer – stabilizes microtubules in HeLa cells. HeLa tubulin immunostaining HCS, 24 h; share of cells brighter than vehicle mean+2SD. % tubulin-high responders, % at 10 µM. hit rate 0.83% among 200,000. AID 2205;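 active = plate Z-score above 3 for both tubulin-high and condensed-nucleus cell shares, with cell loss under 80%, at 10 µM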;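 note: anti alpha tubulin signal scored within the nucleus-defined area of each cell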
# Autophagy mod – autophagy modulation, high-content screen. MEF GFP-LC3 puncta imaging; test concentration mostly 10 µM. calls only at 10 µM (by protocol). hit rate 0.98% among 190,000. AID 463193;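 active = percentage of spot-positive cells more than 3 SD above its plate mean, without a fluorescence outlier flag or 80% toxicity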;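 note: spot-positive cell cutoff set from DMSO-treated cells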
# b-catenin transl – modulators of beta-catenin nuclear translocation; HeLa beta-catenin nuclear translocation, immunofluorescence imaging; nuclear translocation activity, % at 5 µM; hit rate 0.3% among 190,000; AID 1665;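 active = nuclear translocation activity above 50% at 5 µM, with a well cell count of 50 or more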;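 note: per-cell ratio of nuclear to cytoplasmic median beta-catenin stain intensity; plate controls were DMSO negative control for no effect and GSK-3 inhibitor IX positive control for full effect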
#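 Test system: human HeLa cells, native beta-catenin. Compound dosing: 5 µM primary single dose, 0.1% DMSO, 0.02–20 µM confirmation series. Incubation: compound exposure 24 h at 37°C. Detection: beta-catenin immunostaining with DAPI counterstain, 20x imaging, 6 fields/well. Read-out basis: Nuclear/cytoplasmic beta-catenin signal ratio, % activation.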
# Ins promoter up – MIN6 insulin promoter up-regulation; MIN6 insulin promoter-GFP reporter, high-content imaging; active compounds read high; z-score at 5 µM; hit rate 0.3% among 190,000;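 active = z-score above 3 at 5 µM with at least 500 cells counted in the well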
# Wee1 stabilizer – human Wee1 degradation inhibition, primary screen. reporter increase, % at 5 µM. P30291. HeLa Luc-Wee1K328M stability, luciferase luminescence; 100% = proteasome inhibitor MG132 effect. hit rate 1.2% among 220,000;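 active = activation above the mean of all tested compounds plus 3 SD, set per screening run, cut at about 8.8% in these data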;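 note: cells exposed to compound for 20 h before luminescence read; 0% = DMSO alone and 100% = MG132 at 30 µM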
# Target sequence (P30291 whole entry K328M): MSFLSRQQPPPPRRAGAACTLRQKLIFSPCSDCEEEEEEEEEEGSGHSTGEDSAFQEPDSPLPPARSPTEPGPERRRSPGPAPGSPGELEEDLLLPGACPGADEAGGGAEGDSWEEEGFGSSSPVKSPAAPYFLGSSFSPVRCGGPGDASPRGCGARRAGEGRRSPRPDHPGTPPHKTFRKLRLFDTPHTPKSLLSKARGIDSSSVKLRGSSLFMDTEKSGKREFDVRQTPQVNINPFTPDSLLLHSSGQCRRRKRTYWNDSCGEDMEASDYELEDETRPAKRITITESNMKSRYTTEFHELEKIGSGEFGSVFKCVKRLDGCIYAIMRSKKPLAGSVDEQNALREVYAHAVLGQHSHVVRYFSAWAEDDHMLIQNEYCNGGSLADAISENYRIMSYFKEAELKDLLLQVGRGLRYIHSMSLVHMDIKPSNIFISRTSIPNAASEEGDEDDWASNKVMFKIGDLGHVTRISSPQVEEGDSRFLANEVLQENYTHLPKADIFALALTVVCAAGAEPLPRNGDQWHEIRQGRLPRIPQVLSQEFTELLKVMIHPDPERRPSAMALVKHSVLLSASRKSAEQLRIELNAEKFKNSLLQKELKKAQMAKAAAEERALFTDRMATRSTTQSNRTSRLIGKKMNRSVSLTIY
# Wee1 stab conf – confirmation of human Wee1 degradation inhibitors; shares compounds with Wee1 stabilizer; HeLa Luc-Wee1K328M degradation, luminescence; vehicle 0%, proteasome-blocked wells 100%; activation, % at 5 µM; hit rate 4% among 1,100; AID 1410; in the data active = activation above about 8.9%
# * marks the source's active call; other numbers are inactive results; i = inactive; ? = inconclusive; · = no result given. Sampled rows, rich in hits. Any-hit rate of the full collection: about 2.9%.
SMILES,MT stabilizer,Autophagy mod,b-catenin transl,Ins promoter up,Wee1 stabilizer,Wee1 stab conf
Cc1ccc(S(=O)(=O)N(C)CCCC(=O)NC(C)(C)C)cc1,3,i,0,0.27,12*,-1
Cc1cc(NC(=O)CCCn2nc([N+](=O)[O-])cc2C)no1,3,i,-1,-0.11,1,·
c1ccc(-n2cnc3cc(NCc4ccco4)ccc32)cc1,15,i,14,-0.39,6,·
COCC(=O)N1CCN(c2cccc(C(F)(F)F)c2)CC1,2,i,-1,-0.02,-2,·
O=C(COc1ccc(C(=O)c2ccc(F)cc2)cc1)NCc1ccc(F)cc1,2,i,5,2.2,11*,14*
CC1Cc2ccccc2N1C(=O)Cn1cnc2ccccc21 (stereo not given),2,i,-2,-0.55,0,·
O=C(NCc1cccc(F)c1)C1CCN(C(=O)c2sccc2-n2cccc2)CC1,4,i,2,·,-4,·
CCN(CC)c1ccc2cc(-c3nnc(-c4ccccc4)o3)c(=O)oc2c1,3,?,-2,·,1,·
CCCCNC(=O)CNC(=S)N(Cc1cc(OC)c(OC)c(OC)c1)C1CCCC1,2,i,-1,0.07,5,·
Cc1ccc(Oc2ncccc2C(=O)NCC(=O)O)cc1,·,·,-2,-0.51,0,·
CCOC(=O)N1CCC(NC(=O)c2cc(S(=O)(=O)N3CCCC3)cn2C)CC1,5,i,-2,0.45,7,·
CC(C)CCN1CCN(Cc2ccc(C#CC(C)(C)O)s2)CC1CCO (stereo not given),1,i,-1,-0.07,11*,1
C#CCNC(=O)C1CCN(c2cc(C)nc(-c3ccccc3)n2)CC1,3,i,0,0.15,12*,-1
COc1ccc(NC(=O)CSCC(=O)NCCc2ccccn2)cc1,5,i,0,0.32,16*,-1
O=C(Nc1cccc2nsnc12)c1ccc(-c2cccc(Cl)c2)o1,3,i,-1,0.92,-4,·
CCn1ncc(Br)c1C(=O)Nc1cccc(F)c1,4,i,-2,-0.34,13*,2
CC1C/C(=C/c2cccn2C)C(=O)/C(=C/c2cccn2C)C1 (stereo not given),1,i,·,·,1,·
O=C(c1cccc(S(=O)(=O)N2CCCC2)c1)c1nnc(-c2ccncc2)o1,2,i,-5,-0.81,0,·
CC(C)CCNC(=O)CCCCn1c(=O)[nH]c2ccsc2c1=O,3,i,-2,0.1,-4,·
CC(C)N(C(=O)COC(=O)CNC(=O)c1ccc(Br)cc1)c1ccccc1,2,i,0,-0.13,4,·
O=C(O)c1ccc(/C=N/Nc2ccc(C(F)(F)F)cn2)cc1,4,i,-1,-0.43,13*,-2
CCn1cc(C(=O)OCC(=O)c2ccccc2)c(=O)c2ccc(C)nc21,3,i,-1,0.31,12*,-1
CCOC(=O)c1c(-c2ccc(C)o2)csc1NC(=O)COC(=O)c1ccc(NC(N)=O)cc1,2,i,4,-1.2,2,·
Cc1c(NC(=O)C(C)OC(=O)c2cccs2)c(=O)n(-c2ccccc2)n1C (stereo not given),3,i,-2,0.4,30*,0
O=C(COc1ccc(F)cc1)c1c(O)cc(O)cc1O,·,·,1,0.17,3,·
SMILES,MT stabilizer,Autophagy mod,b-catenin transl,Ins promoter up,Wee1 stabilizer,Wee1 stab conf
O=C(NCc1cccs1)c1cccc(Nc2nc3ccc(Br)cc3[nH]2)c1,2,i,4,0.1,15*,3
C/C(CC(=O)Nc1ccc2c(c1)OCO2)=N\NC(=O)c1ccccc1N,·,·,-1,0.34,12*,-1
Cn1c2c(c(=O)c3ccccc31)CCC(C)(C)O2,3,i,1,-0.2,11*,1
O=C(NC(=S)Nc1ccc2c(c1)OCCO2)c1cccc2ccccc12,6,i,-3,0.25,12*,0
O=C(NCCCN1CCOCC1)C(=O)N/N=C/c1c(Cl)cccc1Cl,2,i,1,0.05,16*,3
COC(=O)CC1C(=O)NCCN1C(=O)CSc1nc2ccccc2o1 (stereo not given),2,i,-1,-0.05,12*,-1
COC(=O)CNC(=O)C1CCCN1C(=O)OC(C)(C)C (stereo not given),2,i,6,·,13*,-1
COc1cccc(OC(=O)c2cc3ccccc3oc2=O)c1,3,i,1,-0.1,15*,1
O=C(CSCc1ccccc1)Nc1ccc2c(c1)OCO2,2,i,-2,0.65,12*,4
CNc1oc(-c2ccccc2Cl)nc1C#N,10,i,-8,0.65,13*,0
O=C(Nc1ccccc1)Nc1cc(OCC(F)(F)F)cc(OCC(F)(F)F)c1,1,i,·,-2.2,14*,2
CN(C)C(CNc1ncnc2sc3c(c12)CCCCC3)c1ccco1 (stereo not given),2,i,·,-0.49,34*,5
Cc1ccc(C(=O)NCC(=O)OCC(=O)N2CCCc3ccccc32)cc1,1,i,·,-0.16,-1,·
CCc1cccc(C)c1NC(=O)C1CN(S(=O)(=O)c2ccccc2)CCN1S(=O)(=O)c1ccccc1 (stereo not given),3,i,1,0.43,2,·
COc1cccc(-c2ccc(SCC(=O)N3CCc4ccccc43)nn2)c1,3,i,-2,0.51,-2,·
CCOC(=O)CSc1nc(C2CC2)cc(-c2ccc(F)cc2)c1C#N,2,i,8,-0.31,0,·
COc1cccc(NC(=O)c2cc(Cl)nnc2Cl)c1,2,i,-3,-0.46,1,·
Cc1ccc(NC(=O)CCC(=O)c2cccs2)c(O)c1,·,·,1,-0.21,15*,0
CCCCn1c(-c2cccs2)nc2nc3ccccc3nc21,2,i,4,0.26,13*,0
O=C(COC(=O)CCc1nc2ccccc2c(=O)[nH]1)Nc1ccccc1Cl,·,·,0,0.4,2,·
CCN1CCN(c2nc(Nc3ccc(OC)cc3)nc(N)c2[N+](=O)[O-])CC1,·,·,0,-0.53,12*,1
Cc1cccc(C(=O)NCC(=O)OCC(=O)N2CCc3ccccc32)c1,9,i,-1,-0.39,13*,0
Cc1ccc(CN2CCN(CC(=O)N/N=C/c3ccc(C)o3)CC2)cc1,·,·,1,0.16,2,·
COc1ccc(Cl)c(OC)c1C(=O)NC(=O)Nc1c(F)cc(F)cc1F,·,·,-1,0.68,-2,·
COc1cc(/C=N/Nc2ccc(S(N)(=O)=O)cc2[N+](=O)[O-])cc(OC)c1O,·,·,1,-0.82,11*,-1
CC(C)CN(C(=O)CSc1nnnn1-c1ccccc1)c1c(N)n(CC(C)C)c(=O)[nH]c1=O,6,i,0,-0.27,0,·
COc1ccc(C2CN=NC2C(=O)c2ccccc2)cc1 (stereo not given),·,·,0,-0.51,0,·
CC1(C)Cc2ccccc2C(N)=C1C#N,1,i,-1,-0.42,1,·
